In this series the test system is MS2 coat protein. Put plainly: apparent Kd, MS2 coat protein; higher = weaker binding; RNA-MaP array; FMN 200 µM where present. The procedure, abridged: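 Stalled E. coli RNA polymerase transcribed each design on Illumina sequencing-chip clusters. The clusters were titrated with SNAP-549-labelled MS2 coat protein, starting at 0.7 or 1.5 nM and doubling up to 3 µM, first without ligand and then with constant ligand, in 100 mM Tris-HCl pH 7.5, 80 mM KCl, 4 mM MgCl2, BSA, DTT, yeast tRNA and Tween-20. Green signal was normalised to red-channel RNA signal and to the control-cluster median Fmax. The apparent Kd is the median of filtered binding-curve fits made for each cluster.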

Where [1] appears, read: designed as: OFF switch for flavin mononucleotide, no ligand.
Where [2] appears, read: ligand present: flavin mononucleotide, designed as: OFF switch for flavin mononucleotide.
The mark [3] stands for this setting: designed as: ON switch for flavin mononucleotide, no ligand.
Where [4] appears, read: ligand present: flavin mononucleotide, designed as: ON switch for flavin mononucleotide.

With “CAGGGAACAGGAUAUACAUGAGGAUCACCCAUGUGUUCCAGCUAGGAAACUAGCAAAUGUAGAAGGGUUCCCUG”, the “apparent Kd” value runs as follows: under setting [1], 174 nM; under setting [2], 922 nM.

Turning to “GUGUACAGAGGAUAUGCACGAGUAGUUACGAAAGUAACUAUACAUGAGGAUCACCCAUGUAGAAGGCUGUACAC”, the “apparent Kd” value runs as follows: under setting [1], 13.5 nM; under setting [2], 16.6 nM.

On to “ACUCGUGGACAGAAGGCGACAUGAGGAUCACCCAUGUUGGCUCGGGUAUGACCAAUCCGCAUGAUCGAGGAUAUGUCUGCGGGC”, for which the “apparent Kd” value is, setting by setting: under setting [1], 326 nM; under setting [2], 16.1 nM.

Regarding “AACCUAUUACAGAAGGCCAGCUACAUGAGGAUCACCCAUGUCGAGUCAUGGAGGAUAUGUAGUAAUUUACUCACAAAUAAGUGC”, the “apparent Kd” value was 33.6 nM under setting [3] and 5.16 nM under setting [4].

Turning to “UUCGAGUUGCAAGGAUAUCUUAUUUAGAUUUUAAGAGAAGGUGCUUCACAGCUACAUGAGGAUCACCCAUGUCUUUCUUCUUAU”, the “apparent Kd” value runs as follows: under setting [3], 29.7 nM; under setting [4], 23.7 nM.

Take “GCGUCAGAAUUAAUUGUGACAGACAGAAGGCAAUAGUAUGUGACCGACAUGAGGAUCACCCAUGUUGAGGAUAUGUAUUGACGC”: the “apparent Kd” value under setting [1] turned out to be 5.26 nM and the “apparent Kd” value under setting [2] is 6.53 nM.

For the sequence “UGUUGUUUCAAGAAGGAUGUGUAUUUGUAUUCCAUAGGAUAUUGAGAAAUAGUUGCUCAAGUAUACAUGAGGAUCACCCAUGUU”, the “apparent Kd” value turned out to be 14.2 nM under setting [3] and 9.98 nM under setting [4].

Consider “CCGGCUUACUAGGAUAUAGGAGUCGAUAGACACCUAGAAGGAGUAACAUGAGGAUCACCCAUGUGUCCUACCGG”, for which the “apparent Kd” value worked out at 22.1 nM under setting [1] and 86 nM under setting [2].

On to “CGCAGACAUUGGACCUGGUAACAUGAGGAUCACCCAUGUAUCAGAAGGUACUUAUAGAGAUUAAGUAAGGAUAUGAAGUUUGUG”, for which the “apparent Kd” value was found to be 5.34 nM under setting [3] and 6.55 nM under setting [4].

“GUGUAGAUAGGAUAUACGUGAGUCUAGCGAAGCUAGAUUCUACAUGAGGAUCACCCAUGUAGAAGGGUCUACAC”: the “apparent Kd” value under setting [1] turned out to be 16.1 nM and the “apparent Kd” value under setting [2] was 18.6 nM.

Take “AAAAUGUGAGGAUAUCACGGAGCUCCGCGUGACGGAGCUCCUGAGAAGGCACAUGAGGAUCACCCAUGUCCUGU”: the “apparent Kd” value was 51.3 nM under setting [1] and 316 nM under setting [2].

As for “GACCGCGAGGAAGGAUAUGGAGCCUUAUUGGCUCCAGAAGGUCCAUAAAGGACAUGAGGAUCACCCAUGUGGUGAGAAGCGGUC”, the “apparent Kd” value reads like this: under setting [3], 2070 nM; under setting [4], 179 nM.

Regarding “CGCACUGUACAUGAGGAUCACCCAUGUUAAUAUGAGGUAGUCAGAAGGCAUUGUUUGAGAUAUUAUGAGGAUAUGAUUAGUGCG”, the “apparent Kd” value under setting [3] amounted to 110 nM and the “apparent Kd” value under setting [4] amounted to 28.9 nM.

In the case of “ACACGAAAGUCAGGAUAUGUAUCAGCACGAUAGUUACAUGAGGAUCACCCAUGUUUCACGGGCCAACAGAAGGGACAGGGUGGC”, the “apparent Kd” value was found to be 18.4 nM under setting [3] and 7.62 nM under setting [4].

Take “GUAGUGUAUGUAGGAUAUGUGAACGAAACGUUCACAGAAGGACAUGAGGAUCACCCAUGUAUUACAGUCAGCAAUCUGACUGUU”: the “apparent Kd” value was 25.7 nM under setting [1] and 107 nM under setting [2].

For the sequence “UUUAGUUCAGGAUAUGUAGAUUUUAACAUGAGGAUCACCCAUGUAGAUCCUGAAUUAACUACAGAAGGGAACAUUC”, the “apparent Kd” value is 17.1 nM under setting [1] and 44.2 nM under setting [2].

In the case of “ACCACAGACCAGAAGGGUGAUCGGCCAUGAUACACAGGAUAUGGUCACAUGAGGAUCACCCAUGUAUGGGUUGUGUGACCCAGC”, the “apparent Kd” value under setting [3] came to 70 nM and the “apparent Kd” value under setting [4] was 91.7 nM.

As for “CGCUACGUUUCGUAGCAGUGUCAUCGAGAAGGCCCUGACAUGAGGAUCACCCAUGUUCCAAAAUGGGAGGAUAUCGAUGAUACA”, the “apparent Kd” value stood at 4.89 nM under setting [3] and 4.99 nM under setting [4].

As for “AAUUAAUUAAUUAAUAUACAUGAGGAUCACCCAUGUAAGAUCAAGGAUAUCAGCUCGAAUAGAGCUGAGAAGGUGAUCACAUGU”, the “apparent Kd” value under setting [3] turned out to be 533 nM and the “apparent Kd” value under setting [4] came to 674 nM.

On to “GUGAAGAUAGCAGGAUAUCUAUUUCCUACAUGAGGAUCACCCAUGUAGGUGAUUAGCCGAGUAAAGGAGAAGGGCUAUCUUUAC”, for which the “apparent Kd” value is 6.62 nM under setting [3] and 5.81 nM under setting [4].

“UGAUCUAUGUAGAAGGCCCAUAUCUAUAUUUAGGGAGGAUAUACAUGAGGAUCACCCAUGUGUAGAGCUGGUGGACUGGUCAGC”: the “apparent Kd” value under setting [1] stood at 92.8 nM and the “apparent Kd” value under setting [2] came out at 234 nM.

Consider “GUUUCACAUGAGGAUCACCCAUGUGAGGAUAUGGAUUCGCUGGCCGUAGCCAGUGGAUCCAGAAGGCGCAUGAU”, for which the “apparent Kd” value was found to be 35.7 nM under setting [1] and 44 nM under setting [2].

Turning to “UAUAUAUAGUAAGGAUAUGUAAUUAUUUAAUAAACAGAAGGUACUGACAUGAGGAUCACCCAUGUUUUAGUGUGGGCAUGUAGA”, the “apparent Kd” value is, setting by setting: under setting [1], 80.5 nM; under setting [2], 135 nM.

Turning to “GGAUGACAAAGUCAUCCAUAACGAACAUGAGGAUCACCCAUGUAGGAUAUGCUUCUCAAAGAGAAGCAGAAGGACAUGUGCCUU”, the “apparent Kd” value reads like this: under setting [1], 36.7 nM; under setting [2], 258 nM.

In the case of “UCAUAACAUGAGGAUCACCCAUGUCAGGAUAUGAUACUAUGUACUUCGGUACAUAGUAUCAGAAGGGACAUACU”, the “apparent Kd” value under setting [1] came out at 96.8 nM and the “apparent Kd” value under setting [2] was found to be 153 nM.

Take “GGGUACAUCGGAGGAUAUUAUGUAAAUACAUGAGGAUCACCCAUGUCGAUGGAGACAUCGGAGAUUGAGAAGGCCGAUGUACCG”: the “apparent Kd” value by setting is: under setting [3], 119 nM; under setting [4], 8.94 nM.

With “AACAGUAGAGGAUAUACAUGAGGAUCACCCAUGUGAUUAUUACGUGGCGUACCACGAAGUAGAAGGCUACUGGA”, the “apparent Kd” value was found to be 61 nM under setting [1] and 203 nM under setting [2].

Regarding “GGGUACAUCGGAGGAUAUCAUGUAAAUACAUGAGGAUCACCCAUGUCGAUGGAGACAUCGGAGAUUGAGAAGGCCGAUGUACGG”, the “apparent Kd” value reads like this: under setting [3], 160 nM; under setting [4], 9.04 nM.

As for “UGCAUGGUAGGAUAUACGGAGCAUUAGGGUUUGUUGUGUGGACAUGAGGAUCACCCAUGUAGAAGGGCCGUGCU”, the “apparent Kd” value by setting is: under setting [1], 42.8 nM; under setting [2], 65.2 nM.

For “UUGGUAUUUGUAGGAUAUCUGUCGCCACCGUGUGGAGAAGGACGAACAUGAGGAUCACCCAUGUAUCAUGGUGUGGGCUUUGCU”, the “apparent Kd” value under setting [1] is 302 nM and the “apparent Kd” value under setting [2] was determined as 317 nM.

With “GGCUAACGGGCUAACAUGAGGAUCACCCAUGUGGACUCAUGGUAGGAUAUGCUGUACAAAGUACAGCAGAAGGGCCGGUGAGCC”, the “apparent Kd” value under setting [3] was 128 nM and the “apparent Kd” value under setting [4] stood at 978 nM.

Consider “ACAGCCGUCUAGAAGGGCGUAACUAAUUCCUACGUAGGAUAUGGACGGACAUGAGGAUCACCCAUGUUUGCAUUCCUCGUGGUA”, for which the “apparent Kd” value under setting [1] is 7.74 nM and the “apparent Kd” value under setting [2] worked out at 8.46 nM.

Regarding “GUAGGGUCAGGAUAUACGGGCGGGAGGAUGUAUUGUAGUUGGUAGAAGGGACAUGAGGAUCACCCAUGUGAGAA”, the “apparent Kd” value by setting is: under setting [1], 34.3 nM; under setting [2], 30.5 nM.

Turning to “UUAUUUUUACAGAAGGUUUAAUAAUAUGUAUGAGAAGGAUAUGUAACAUGAGGAUCACCCAUGUUUUAUCUAUAUGAGGAUCAU”, the “apparent Kd” value is, setting by setting: under setting [1], 6.69 nM; under setting [2], 6.88 nM.

Regarding “UACCUGAGGCAAAGCUUUAGGUAUACAUGAGGAUCACCCAUGUAGGAUAUGGUAGGCUUUGCCUACCAGAAGGACAUGUUAAUU”, the “apparent Kd” value reads like this: under setting [1], 19.7 nM; under setting [2], 55.3 nM.

For “GCUGGACGAGGAUAUACAUUCGUGCUUCGGCACGUAAGAUCACAUGAGGAUCACCCAUGUAGAAGGUGUCCAGC”, the “apparent Kd” value is, setting by setting: under setting [1], 42.1 nM; under setting [2], 200 nM.

As to “AGUACUACAGGAUAUACAUGGGUGAUCCUCAUGUCCCUUCUACAUGAGGAUCACCCAUGUAGAAGGGUAGUACA”, the “apparent Kd” value reads like this: under setting [1], 15.1 nM; under setting [2], 11.3 nM.

As to “UGUCGGAGUAGAGGAUAUUACAUGAGGAUCACCCAUGUAUGAACCAAUAGCUGGAAACAGCAAUGUAAGAAGGCUGCUCCGACA”, the “apparent Kd” value was determined as 8.91 nM under setting [1] and 110 nM under setting [2].

On to “AAUAACAGAGGAUAUACUAUUUUAUGUGUUUGUUAUUUUAAACAUGAGGAUCACCCAUGUAGAAGGCUGAAUGA”, for which the “apparent Kd” value by setting is: under setting [1], 26.4 nM; under setting [2], 26.4 nM.

For the sequence “UUAAAUCAUGUAGGAUAUGCAUGGCGAAGCUACGCAGAAGGACAUGAGGAUCACCCAUGUUCGAGCUACCGAGUUCGGUGGCAA”, the “apparent Kd” value by setting is: under setting [1], 21.9 nM; under setting [2], 122 nM.

For the sequence “AGUGUCGGCACAGGAUAUGAGAUGCCGGCAGACAUGAGGAUCACCCAUGUAAGCGAACCAGGCAGUCAGAAGGGUGAUCGACGA”, the “apparent Kd” value under setting [3] was 119 nM and the “apparent Kd” value under setting [4] was 26.9 nM.

For “CUAAAGCGAGGAUAUACAAUAAAAGGGAAUAAGGGAAAAAAACAUGAGGAUCACCCAUGUAGAAGGCGCCGAAA”, the “apparent Kd” value is, setting by setting: under setting [1], 32.2 nM; under setting [2], 30.6 nM.

On to “GUGGUCAGACAUGAGGAUCACCCAUGUGGAAUAAAUAACAACUAGGAUAUAUAAUAUAGGAUAUAAUAGAAGGAGUGAUUGGUG”, for which the “apparent Kd” value came out at 141 nM under setting [3] and 188 nM under setting [4].

Consider “UGAUAGGACAGAGGAUAUACGGCUAGGAGAUACUAGCCACUAUUCCUCACAUGAGGAUCACCCAUGUAGAAGGCUGUCCUAUCU”, for which the “apparent Kd” value by setting is: under setting [1], 16.4 nM; under setting [2], 119 nM.

Consider “AAGAGAAAAGCAGGAUAUCUAUAGGCUCCUUAACAUGAGGAUCACCCAUGUAGAGAAGGGCUAAGACCGACUCUUCGGAGUUGA”, for which the “apparent Kd” value under setting [1] came out at 9.23 nM and the “apparent Kd” value under setting [2] turned out to be 27.6 nM.

Consider “UCACGGGUUUGAGGAUAUAUUAUUAUUAUUUAAAUAGAAGGCAAAGAAAUUGUUAUUUCACUAUACAUGAGGAUCACCCAUGUU”, for which the “apparent Kd” value under setting [1] turned out to be 25.4 nM and the “apparent Kd” value under setting [2] is 23.4 nM.

For the sequence “CUUUUGUGAGGAUAUCAGUAGUAAAAGAAUAAAAUUACUACUGAGAAGGCACAUGAGGAUCACCCAUGUUCCUC”, the “apparent Kd” value by setting is: under setting [1], 42.5 nM; under setting [2], 239 nM.

For “UCCGAUGUACAUGAGGAUCACCCAUGUCACAUGCCCGUGACACAGGAUAUCCAGGAUAGGCCAAAGGAGAAGGGUGAUCCGCGG”, the “apparent Kd” value stood at 64.3 nM under setting [3] and 94.5 nM under setting [4].

Values taken from the EternaBench riboswitch data.
